# In ChEMBL document CHEMBL1156690, “Synthesis, anti-HIV-1 integrase, and cytotoxic activities of 4-chloro-N-(4-oxopyrimidin-2-yl)-2-mercaptobenzenesulfonamide derivatives” (Eur J Med Chem, 2008):
# Legend:
# [1] = target: T1, Human immunodeficiency virus type 1 integrase (Human immunodeficiency virus 1, UniProt Q7ZJM1); experiment: Inhibition of HIV1 integrase 3' processing activity
# Procedure, shortened: (§1)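 HIV-1 integrase (200 nM final) preincubated 30 min at 30 °C with inhibitor in buffer (pH 7.2 MOPS, NaCl, HEPES, EDTA, DTT, 10% glycerol, 7.5 mM MnCl₂, 0.1 mg/ml BSA, 2-mercaptoethanol, 10% DMSO). 20 nM 5'-³²P-labeled linear oligonucleotide substrate then added for 1 h. Quenched with formamide loading dye; products resolved on denaturing 20% polyacrylamide/urea gel. IC₅₀ reported for each step.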
# [2] = target: T1, Human immunodeficiency virus type 1 integrase; experiment: Inhibition of HIV1 integrase strand transfer activity; procedure, shortened: as §1
# [3] = system: UACC-62; experiment: Growth inhibition of human UACC62 cells; type: functional
# Procedure, shortened: (§2)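 Run by the US National Cancer Institute in vitro screen against a panel of 53–57 human tumor cell lines. GI₅₀ is defined as the molar concentration inhibiting 50% net cell growth. TGI is the concentration giving total growth inhibition.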
# [4] = system: EKVX; experiment: Growth inhibition of human EKVX cells; type: functional; procedure, shortened: as §2
# [5] = system: SNB-19; experiment: Growth inhibition of human SNB19 cells; type: functional; procedure, shortened: as §2
# [6] = system: SF-268; experiment: (§3) Growth inhibition of human SF268 cells; type: functional; procedure, shortened: as §2
# [7] = system: SNB-75; experiment: Growth inhibition of human SNB75 cells; type: functional; procedure, shortened: as §2
# [8] = system: NCI-H522; experiment: Growth inhibition of human NCI-H522 cells; type: functional; procedure, shortened: as §2
# [9] = system: MOLT-4; experiment: Growth inhibition of human MOLT4 cells; type: functional; procedure, shortened: as §2
# [10] = system: SR; experiment: Growth inhibition of human SR cells; type: functional; procedure, shortened: as §2
# [11] = system: LOX IMVI; experiment: Growth inhibition of human LOX IMVI cells; type: functional; conditions: for TGI / GI50: Homo sapiens, LOX IMVI; procedure, shortened: as §2
# [12] = system: BT-549; experiment: Growth inhibition of human BT549 cells; type: functional; procedure, shortened: as §2
# [13] = system: T47D; experiment: Growth inhibition of human T47D cells; type: functional; procedure, shortened: as §2
# [14] = system: SF-268; experiment: as §3; type: functional; procedure, shortened: as §2; remark: listed apart in the source
# [15] = system: SN12C; experiment: Growth inhibition of human SN12C cells; type: functional; procedure, shortened: as §2
# [16] = system: HOP-62; experiment: Growth inhibition of human HOP62 cells; type: functional; procedure, shortened: as §2
# [17] = system: SK-MEL-5; experiment: Growth inhibition of human SK-MEL-5 cells; type: functional; procedure, shortened: as §2
# [18] = system: HCT-116; experiment: Growth inhibition of human HCT116 cells; type: functional; procedure, shortened: as §2
# [19] = system: A498; experiment: Growth inhibition of human A498 cells; type: functional; procedure, shortened: as §2
# [20] = system: KM12; experiment: Growth inhibition of human KM12 cells; type: functional; procedure, shortened: as §2
# [21] = system: NCI-H322M; experiment: Growth inhibition of human NCI-H322M cells; type: functional; procedure, shortened: as §2
# [22] = system: M14; experiment: Growth inhibition of human M14 cells; type: functional; procedure, shortened: as §2
# [23] = system: Malme-3M; experiment: Growth inhibition of human MALME-3M cells; type: functional; procedure, shortened: as §2
# [24] = system: CCRF-CEM; experiment: Growth inhibition of human CCRF-CEM cells; type: functional; procedure, shortened: as §2
# [25] = system: HCC 2998; experiment: Growth inhibition of human HCC2998 cells; type: functional; procedure, shortened: as §2
# T1 sequence (Q7ZJM1 whole entry): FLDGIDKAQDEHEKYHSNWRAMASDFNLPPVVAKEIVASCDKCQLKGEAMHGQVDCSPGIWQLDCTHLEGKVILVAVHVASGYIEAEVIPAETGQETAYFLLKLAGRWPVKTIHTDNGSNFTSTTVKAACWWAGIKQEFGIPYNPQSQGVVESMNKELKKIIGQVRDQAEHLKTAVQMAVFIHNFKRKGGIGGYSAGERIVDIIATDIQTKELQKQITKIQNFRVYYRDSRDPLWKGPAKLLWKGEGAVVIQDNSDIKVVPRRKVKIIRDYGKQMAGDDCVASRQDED
compound,measurement,setting,value
O=C(Nc1ccc(Cl)cc1)c1cc(S(=O)(=O)Nc2nc3ccccc3c(=O)[nH]2)c(SCc2ccccc2)cc1Cl,IC50,[1],> 100 µM
same,IC50,[2],52 µM
COc1ccc(NC(=O)c2cc(S(=O)(=O)Nc3nc4ccccc4c(=O)[nH]3)c(SCc3ccccc3)cc2Cl)cc1,IC50,[1],> 100 µM
same,IC50,[2],93 µM
Cc1cc(S(=O)(=O)Nc2nc3ccccc3c(=O)n2N)c(S)cc1Cl,IC50,[1],> 100 µM
same,GI50,[3],19.7 µM
same,TGI,[3],49.2 µM
same,GI50,[4],14.8 µM
same,TGI,[4],29.2 µM
same,IC50,[2],> 100 µM
same,GI50,[5],15.7 µM
same,TGI,[5],47.2 µM
same,GI50,[6],7.2 µM
same,TGI,[6],40.1 µM
same,GI50,[7],13.3 µM
same,TGI,[7],32.7 µM
same,GI50,[8],19 µM
same,TGI,[8],50.8 µM
Cc1cc(S(=O)(=O)Nc2nc3cc(C(C)(C)C)sc3c(=O)n2Cc2ccccc2)c(S)cc1Cl,IC50,[1],22 µM
same,IC50,[2],4 µM
Cc1cc(S(=O)(=O)Nc2nc3ccccc3c(=O)n2Cc2ccco2)c(S)cc1Cl,GI50,[9],18.6 µM
same,TGI,[9],70.6 µM
same,GI50,[10],19.5 µM
same,TGI,[10],40.7 µM
same,IC50,[1],78 µM
same,growth inhibitory concentration,[11],16.1 µM
same,TGI,[11],59.3 µM
same,IC50,[2],42 µM
same,GI50,[5],< 0.01 µM
same,TGI,[5],88.8 µM
same,GI50,[12],15.7 µM
same,TGI,[12],51.9 µM
same,GI50,[13],15 µM
same,TGI,[13],81.4 µM
Cc1cc(S(=O)(=O)Nc2nc3sc(C)c(C)c3c(=O)n2N)c(S)cc1Cl,IC50,[1],55 µM
same,IC50,[2],39 µM
Cc1cc(S(=O)(=O)Nc2nc3cc(-c4ccsc4)sc3c(=O)n2Cc2ccco2)c(S)cc1Cl,GI50,[14],> 100 µM
same,GI50,[15],> 100 µM
same,GI50,[16],> 100 µM
same,GI50,[9],> 100 µM
same,GI50,[10],> 100 µM
same,GI50,[17],> 100 µM
same,IC50,[1],8 µM
same,GI50,[18],> 100 µM
same,GI50,[11],> 100 µM
same,GI50,[3],> 100 µM
same,GI50,[4],> 100 µM
same,IC50,[2],6 µM
same,GI50,[19],> 100 µM
same,GI50,[20],> 100 µM
same,GI50,[21],> 100 µM
same,GI50,[22],> 100 µM
same,GI50,[5],> 100 µM
same,GI50,[23],> 100 µM
same,GI50,[6],> 100 µM
same,GI50,[24],> 100 µM
same,GI50,[25],> 100 µM
same,GI50,[7],> 100 µM
same,GI50,[12],> 100 µM
same,GI50,[13],> 100 µM
same,GI50,[8],> 100 µM
Cc1cc(S(=O)(=O)Nc2nc3cscc3c(=O)n2N)c(S)cc1Cl,GI50,[14],17.7 µM
same,TGI,[14],68.1 µM
same,IC50,[1],69 µM
same,IC50,[2],43 µM
same,GI50,[7],15 µM
same,TGI,[7],58.5 µM
Cc1cc(S(=O)(=O)Nc2nc3ccsc3c(=O)[nH]2)c(SCc2ccccc2)cc1Cl,IC50,[1],> 100 µM
same,IC50,[2],70 µM
Cc1cc(S(=O)(=O)Nc2nc3cscc3c(=O)[nH]2)c(SCc2ccccc2)cc1Cl,IC50,[1],> 100 µM
same,IC50,[2],78 µM
O=C(Nc1ccccc1)c1cc(S(=O)(=O)Nc2nc3ccccc3c(=O)[nH]2)c(SCc2ccccc2)cc1Cl,IC50,[1],73 µM
same,IC50,[2],36 µM
Cc1cc(S(=O)(=O)Nc2nc3n[nH]cc3c(=O)n2N)c(S)cc1Cl,IC50,[1],> 100 µM
same,IC50,[2],> 100 µM
Cc1cc(S(=O)(=O)Nc2nc(=O)c3ccccc3n2C)c(SCc2ccccc2)cc1Cl,IC50,[1],> 100 µM
same,IC50,[2],90 µM
Cc1cc(S(=O)(=O)Nc2nc(N)n[nH]2)c(S)cc1Cl,IC50,[1],4.79 µM
same,IC50,[2],4.9 µM
Cc1cc(S(=O)(=O)Nc2nc3cscc3c(=O)n2Cc2ccccc2)c(S)cc1Cl,GI50,[15],16.6 µM
same,TGI,[15],54.5 µM
same,GI50,[16],16.5 µM
same,TGI,[16],39.3 µM
same,GI50,[9],3.9 µM
same,TGI,[9],32.5 µM
same,IC50,[1],80 µM
same,GI50,[11],18.2 µM
same,TGI,[11],51.6 µM
same,IC50,[2],31 µM
same,GI50,[20],19.9 µM
same,TGI,[20],74.7 µM
same,GI50,[21],18.2 µM
same,TGI,[21],45.9 µM
same,GI50,[24],14 µM
same,TGI,[24],47.6 µM
same,GI50,[25],18.9 µM
same,TGI,[25],68.5 µM
same,GI50,[13],4.5 µM
same,TGI,[13],40.8 µM
COc1cc2nc(NS(=O)(=O)c3cc(C)c(Cl)cc3S)n(N)c(=O)c2cc1OC,IC50,[1],> 100 µM
same,IC50,[2],> 100 µM
Cc1cc(S(=O)(=O)Nc2nc3ccsc3c(=O)n2N)c(S)cc1Cl,IC50,[1],65 µM
same,IC50,[2],53 µM
Cc1cc(S(=O)(=O)Nc2nc3scc(C)c3c(=O)n2N)c(S)cc1Cl,IC50,[1],> 100 µM
same,IC50,[2],81 µM
Cc1ccc(NC(=O)c2cc(S(=O)(=O)Nc3nc4ccccc4c(=O)[nH]3)c(SCc3ccccc3)cc2Cl)cc1,IC50,[1],> 100 µM
same,IC50,[2],77 µM
Cc1cc(S(=O)(=O)Nc2nc3cc(Cl)ccc3c(=O)[nH]2)c(SCc2ccccc2)cc1Cl,IC50,[1],47 µM
same,IC50,[2],33 µM
Cc1cc(S(=O)(=O)Nc2nc3cc(C(C)(C)C)sc3c(=O)n2N)c(S)cc1Cl,IC50,[1],60 µM
same,IC50,[2],35 µM
Cc1cc(S(=O)(=O)Nc2nc3ccccc3c(=O)[nH]2)c(SCc2ccccc2)cc1Cl,IC50,[1],> 100 µM
same,IC50,[2],83 µM
NC(=O)c1cc(S(=O)(=O)Nc2nc3ccccc3c(=O)[nH]2)c(SCc2ccccc2)cc1Cl,IC50,[1],> 100 µM
same,IC50,[2],> 100 µM
Cc1cc(S(=O)(=O)Nc2nc3ccsc3c(=O)n2Cc2ccccc2)c(S)cc1Cl,GI50,[16],19.7 µM
same,TGI,[16],46.6 µM
same,GI50,[17],12.5 µM
same,TGI,[17],34.2 µM
same,IC50,[1],53 µM
same,GI50,[18],19.2 µM
same,TGI,[18],37.7 µM
same,GI50,[3],19.5 µM
same,TGI,[3],44.4 µM
same,IC50,[2],29 µM
same,GI50,[19],14.2 µM
same,TGI,[19],49.3 µM
same,GI50,[20],19.9 µM
same,TGI,[20],48.2 µM
same,GI50,[21],19.5 µM
same,TGI,[21],48.8 µM
same,GI50,[22],19.8 µM
same,TGI,[22],49.6 µM
same,GI50,[23],19.9 µM
same,TGI,[23],56.1 µM
Cc1cc(S(=O)(=O)Nc2nc3ccsc3c(=O)n2Cc2ccco2)c(S)cc1Cl,GI50,[9],19.4 µM
same,TGI,[9],84.2 µM
same,GI50,[10],9.9 µM
same,TGI,[10],29.7 µM
same,IC50,[1],62 µM
same,IC50,[2],53 µM
Cc1cc(S(=O)(=O)Nc2nc3cc(-c4ccc(Cl)cc4)sc3c(=O)n2Cc2ccccc2)c(S)cc1Cl,GI50,[14],> 100 µM
same,GI50,[15],> 100 µM
same,GI50,[16],> 100 µM
same,GI50,[9],> 100 µM
same,GI50,[10],> 100 µM
same,GI50,[17],> 100 µM
same,IC50,[1],6 µM
same,GI50,[18],> 100 µM
same,GI50,[11],> 100 µM
same,GI50,[3],> 100 µM
same,GI50,[4],> 100 µM
same,IC50,[2],4 µM
same,GI50,[19],> 100 µM
same,GI50,[20],> 100 µM
same,GI50,[22],> 100 µM
same,GI50,[5],> 100 µM
same,GI50,[23],> 100 µM
same,GI50,[6],> 100 µM
same,GI50,[24],> 100 µM
same,GI50,[25],> 100 µM
same,GI50,[7],> 100 µM
same,GI50,[12],> 100 µM
same,GI50,[13],> 100 µM
same,GI50,[8],> 100 µM
